Experimental data reported in ChEMBL document CHEMBL1144302, “Triaryl bis-sulfones as a new class of cannabinoid CB2 receptor inhibitors: identification of a lead and initial SAR studies” (Bioorg Med Chem Lett, 2005).

Legend:
[1] = Binding affinity for cannabinoid receptor 2 was determined by using [35S]GTP-gamma-S, as radioligand; type: functional, Homo sapiens
In short: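 Human CB2 co-expressed with Gαi3 and β1γ2 in Sf9 cell membranes (7–14 pmol/mg receptor). Triplicate serial dilutions were incubated with membranes, 0.3 nM [35S]GTPγS and GDP in 20 mM HEPES, 100 mM NaCl, 5 mM MgCl2, 0.2% (w/v) lipid-free BSA, pH 7.4, for 30 min at 30°C. Reactions were stopped by filtration, and filters were washed 10× at room temperature with 20 mM HEPES/10 mM sodium pyrophosphate. Bound label was counted by liquid scintillation.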

[2] = target: Cannabinoid receptor (Homo sapiens) (UniProt P34972+P21554); experiment: Selectivity of cannabinoid receptor 2 over cannabinoid receptor 1; type: protein assay
Cannabinoid receptor (Homo sapiens), sequence (P21554 whole entry, looked up): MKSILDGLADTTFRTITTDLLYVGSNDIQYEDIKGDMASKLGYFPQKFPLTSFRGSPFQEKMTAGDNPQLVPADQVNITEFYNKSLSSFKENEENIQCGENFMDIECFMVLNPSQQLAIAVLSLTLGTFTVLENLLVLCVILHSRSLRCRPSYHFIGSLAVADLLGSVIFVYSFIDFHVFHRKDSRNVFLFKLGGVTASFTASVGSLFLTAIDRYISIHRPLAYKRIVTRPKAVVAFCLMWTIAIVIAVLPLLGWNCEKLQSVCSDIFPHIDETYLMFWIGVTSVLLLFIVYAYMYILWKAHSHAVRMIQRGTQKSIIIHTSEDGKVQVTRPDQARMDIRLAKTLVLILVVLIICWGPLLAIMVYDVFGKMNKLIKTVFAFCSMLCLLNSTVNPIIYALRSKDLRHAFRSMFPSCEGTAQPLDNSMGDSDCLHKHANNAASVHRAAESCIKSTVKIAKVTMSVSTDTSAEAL
Cannabinoid receptor (Homo sapiens), sequence (P34972 whole entry, looked up): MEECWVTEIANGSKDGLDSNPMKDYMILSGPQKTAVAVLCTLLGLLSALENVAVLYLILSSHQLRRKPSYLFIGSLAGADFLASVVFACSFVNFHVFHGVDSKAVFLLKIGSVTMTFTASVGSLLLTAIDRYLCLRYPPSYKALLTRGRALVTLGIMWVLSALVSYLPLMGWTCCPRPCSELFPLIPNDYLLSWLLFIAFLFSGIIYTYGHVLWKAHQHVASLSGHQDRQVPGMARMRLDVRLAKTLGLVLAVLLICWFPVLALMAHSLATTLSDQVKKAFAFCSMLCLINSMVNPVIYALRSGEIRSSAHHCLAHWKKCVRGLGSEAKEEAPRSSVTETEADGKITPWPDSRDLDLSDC

[3] = target: Cannabinoid receptor 1 (Homo sapiens, UniProt P21554); experiment: Binding affinity for cannabinoid receptor 1
Cannabinoid receptor 1, sequence (P21554 whole entry): as the sequence (P21554 whole entry, looked up) above

[4] = target: Cannabinoid receptor 2 (Homo sapiens, UniProt P34972); experiment: Binding affinity for human cannabinoid receptor 2 was determined by using [3H]CP-55940 as radioligand
Cannabinoid receptor 2, sequence (P34972 whole entry): as the sequence (P34972 whole entry, looked up) above

COc1ccc(S(=O)(=O)c2cc(OC)ccc2S(=O)(=O)c2ccc([C@H](C)NC(=O)Nc3ccc(C)cc3)cc2)cc1
Ki [1]: 0.802 µM
Selectivity [2]: 125
Ki [3]: 100 µM

COc1ccc(C(=O)N[C@@H](C)c2ccc(S(=O)(=O)c3ccc(OC)cc3S(=O)(=O)c3ccc(OC)cc3)cc2)cc1
Ki [1]: 1.26 µM
Selectivity [2]: 0.9
Ki [3]: 1.17 µM

COc1ccc(S(=O)(=O)c2cc(OC)ccc2S(=O)(=O)c2ccc([C@H](C)NC(=O)C3CC3)cc2)cc1
Ki [1]: 0.0157 µM
Selectivity [2]: 676
Ki [3]: 10.6 µM

CCCNC(=O)N[C@@H](C)c1ccc(S(=O)(=O)c2ccc(OC)cc2S(=O)(=O)c2ccc(OC)cc2)cc1
Ki [1]: 0.495 µM
Selectivity [2]: 145
Ki [3]: 72.1 µM

COc1ccc(C(=O)c2c(C)n(CCN3CCOCC3)c3cc(I)ccc23)cc1
Ki [4]: 0.0312 µM

COc1ccc(S(=O)(=O)c2cc(OC)ccc2S(=O)(=O)c2ccc([C@H](C)NC(=O)c3ccc(C)cc3)cc2)cc1
Ki [1]: 0.289 µM
Selectivity [2]: 3
Ki [3]: 0.884 µM

COc1ccc(S(=O)(=O)c2cc(OC)ccc2S(=O)(=O)c2ccc([C@H](C)NC(=O)c3ccc(Cl)c(Cl)c3)cc2)cc1
Ki [1]: 0.167 µM
Selectivity [2]: 0.5
Ki [3]: 0.084 µM

COc1ccc(S(=O)(=O)c2cc(OC)ccc2S(=O)(=O)c2ccc([C@H](C)NC(=O)C(F)(F)F)cc2)cc1
Ki [1]: 0.0003 µM
Selectivity [2]: 783
Ki [3]: 0.235 µM

CCS(=O)(=O)N[C@@H](C)c1ccc(S(=O)(=O)c2ccc(OC)cc2S(=O)(=O)c2ccc(OC)cc2)cc1
Ki [1]: 0.001 µM
Selectivity [2]: 1510
Ki [3]: 1.97 µM

COc1ccc(S(=O)(=O)c2cc(OC)ccc2S(=O)(=O)c2ccc([C@H](C)NC(=O)Nc3ccc(F)cc3)cc2)cc1
Ki [1]: 1.14 µM
Selectivity [2]: 15
Ki [3]: 17.6 µM

COc1ccc(S(=O)(=O)c2cc(OC)ccc2S(=O)(=O)c2ccc([C@H](C)NS(=O)(=O)c3ccccc3)cc2)cc1
Ki [1]: 0.239 µM
Selectivity [2]: 3.6
Ki [3]: 0.855 µM

CCCCS(=O)(=O)N[C@@H](C)c1ccc(S(=O)(=O)c2ccc(OC)cc2S(=O)(=O)c2ccc(OC)cc2)cc1
Ki [1]: 0.041 µM
Selectivity [2]: 27
Ki [3]: 1.13 µM

COc1ccc(S(=O)(=O)c2cc(OC)ccc2S(=O)(=O)c2ccc([C@H](C)NC(=O)C(C)(C)C)cc2)cc1
Ki [1]: 0.0386 µM
Selectivity [2]: 60
Ki [3]: 2.31 µM

CCC(=O)N[C@@H](C)c1ccc(S(=O)(=O)c2ccc(OC)cc2S(=O)(=O)c2ccc(OC)cc2)cc1
Ki [1]: 0.029 µM
Selectivity [2]: 122
Ki [3]: 3.56 µM

COc1ccc(S(=O)(=O)c2cc(OC)ccc2S(=O)(=O)c2ccc([C@H](C)NC(=O)Cc3ccccc3)cc2)cc1
Ki [1]: 0.412 µM
Selectivity [2]: 1.2
Ki [3]: 0.478 µM

COc1ccc(S(=O)(=O)c2ccc([C@H](C)NC(=O)C(F)(F)F)cc2)cc1
Ki [1]: 0.031 µM

COc1ccc(S(=O)(=O)c2cc(OC)ccc2S(=O)(=O)c2ccc([C@H](C)NS(=O)(=O)Cc3ccccc3)cc2)cc1
Ki [1]: 0.16 µM
Selectivity [2]: 0.5
Ki [3]: 0.079 µM

COc1ccc(S(=O)(=O)c2cc(OC)ccc2S(=O)(=O)c2ccc([C@H](C)NS(=O)(=O)c3ccc(C)cc3)cc2)cc1
Ki [1]: 0.495 µM
Selectivity [2]: 3.9
Ki [3]: 1.92 µM

COc1ccc(S(=O)(=O)c2cc(OC)ccc2S(=O)(=O)c2ccc([C@H](C)NS(=O)(=O)c3ccc(Cl)c(Cl)c3)cc2)cc1
Ki [1]: 2.48 µM
Selectivity [2]: 0.05
Ki [3]: 0.117 µM

CCCC(=O)N[C@@H](C)c1ccc(S(=O)(=O)c2ccc(OC)cc2S(=O)(=O)c2ccc(OC)cc2)cc1
Ki [1]: 0.0062 µM
Selectivity [2]: 189
Ki [3]: 1.17 µM

COc1ccc(S(=O)(=O)c2cc(OC)ccc2S(=O)(=O)c2ccc([C@H](C)NS(C)(=O)=O)cc2)cc1
Ki [1]: 0.0004 µM
Selectivity [2]: 2260
Ki [3]: 0.905 µM

COc1ccc(S(=O)(=O)c2cc(OC)ccc2S(=O)(=O)c2ccc([C@H](C)NC(C)=O)cc2)cc1
Ki [1]: 0.0077 µM
Selectivity [2]: 231
Ki [3]: 1.78 µM
